In ChEMBL document CHEMBL1671867, “Novel polymyxin derivatives carrying only three positive charges are effective antibacterial agents” (Antimicrob Agents Chemother, 2008):
Values after ≈ are worked out from the molar mass of the structure shown.

Legend:
Type in all cases: functional
Acinetobacter baumannii [1] = test: Antibacterial activity against Acinetobacter baumannii ATCC 19606 by Etest method in presence of 1 ug/ml NAB739
Acinetobacter baumannii [2] = test: Antibacterial activity against Acinetobacter baumannii F264 by Etest method in presence of 0.5 ug/ml NAB739
Pseudomonas aeruginosa [3] = test: Antibacterial activity against Pseudomonas aeruginosa ATCC 27853by Etest method in presence of 0.5 ug/ml NAB739
Procedure, shortened: (§1)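 MICs of the antibiotic taken from E-strips on Mueller-Hinton agar, run both with and without peptide. […] Inoculum was prepared per the strip manufacturer, matching CLSI M2-A9.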

Acinetobacter baumannii [4] = test: Antibacterial activity against Acinetobacter baumannii ATCC 19606 by Etest method in presence of NAB739
Pseudomonas aeruginosa [5] = test: (§2) Antibacterial activity against Pseudomonas aeruginosa ATCC 27853by Etest method in presence of […] NAB739
Acinetobacter baumannii [6] = test: (§3) Antibacterial activity against Acinetobacter baumannii ATCC 19606 by Etest method in presence of […] NAB739
Acinetobacter baumannii [7] = test: Antibacterial activity against Acinetobacter baumannii ATCC 19606 by Etest method
Pseudomonas aeruginosa [8] = test: Antibacterial activity against Pseudomonas aeruginosa ATCC 27853by Etest method in presence of 2 ug/ml NAB739
Pseudomonas aeruginosa [9] = test: Antibacterial activity against Pseudomonas aeruginosa ATCC 27853by Etest method; procedure, shortened: as §1
Acinetobacter baumannii [10] = test: Antibacterial activity against Acinetobacter baumannii F264 by Etest method
Procedure, shortened: (§4)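 E-strip MIC on Mueller-Hinton agar without added peptide; inoculum per manufacturer, matching CLSI M2-A9.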

Acinetobacter baumannii [11] = test: Antibacterial activity against Acinetobacter baumannii F264 by Etest method in presence of 1 ug/ml NAB739
Acinetobacter baumannii [12] = test: (§5) Antibacterial activity against Acinetobacter baumannii F264 by Etest method in presence of […] NAB739
Acinetobacter baumannii [13] = test: Antibacterial activity against Acinetobacter baumannii F264 by Etest method in presence of NAB739
Acinetobacter baumannii [14] = test: as §3; remark: listed apart in the source
Pseudomonas aeruginosa [15] = test: Antibacterial activity against Pseudomonas aeruginosa ATCC 27853by Etest method in presence of 1 ug/ml NAB739; procedure, shortened: as §1
Pseudomonas aeruginosa [16] = test: as §2; remark: listed apart in the source
Acinetobacter baumannii [17] = test: as §5; remark: listed apart in the source
Acinetobacter baumannii [18] = test: Antibacterial activity against Acinetobacter baumannii ATCC 19606 by Etest method in presence of 0.5 ug/ml NAB739
Escherichia coli [19] = test: Ratio of the MIC for Escherichia coli ATCC 25992 in the absence of NAB7061 to MIC for Escherichia coli ATCC 25992 in the presence of 4 ug/ml of NAB7061
Klebsiella pneumoniae [20] = test: Antibacterial activity against Klebsiella pneumoniae ATCC 13883 by Etest method in presence of NAB7061; procedure, shortened: as §1
Klebsiella pneumoniae [21] = test: Antibacterial activity against Klebsiella pneumoniae ATCC 13883 by Etest method in presence of 1 ug/ml NAB7061; procedure, shortened: as §1
Enterobacter cloacae [22] = test: Antibacterial activity against Enterobacter cloacae ATCC 23355 […] by Etest method in presence of 4 ug/ml NAB7064
Escherichia coli [23] = test: Antibacterial activity against Escherichia coli IH3080 by Etest method in presence of 4 ug/ml NAB7064
Escherichia coli [24] = test: Antibacterial activity against Escherichia coli IH3080 by Etest method in presence of 2 ug/ml NAB7062
Klebsiella pneumoniae [25] = test: Antibacterial activity against Klebsiella pneumoniae ATCC 13883 by Etest method in presence of 4 ug/ml NAB7061; procedure, shortened: as §1
Klebsiella pneumoniae [26] = test: Ratio of the MIC for Klebsiella pneumoniae ATCC 13883 in the absence of NAB7061 to MIC for Klebsiella pneumoniae ATCC 13883 in the presence of 4 ug/ml of NAB7061
Escherichia coli [27] = test: Ratio of the MIC for Escherichia coli IH3080 in the absence of NAB7061 to MIC for Escherichia coli IH3080 in the presence of 4 ug/ml of NAB7061
Klebsiella pneumoniae [28] = test: Antibacterial activity against Klebsiella pneumoniae ATCC 13883 by Etest method; procedure, shortened: as §1
Escherichia coli [29] = test: Antibacterial activity against Escherichia coli ATCC 25992 by Etest method; procedure, shortened: as §4
Escherichia coli [30] = test: Antibacterial activity against Escherichia coli IH3080 by Etest method; procedure, shortened: as §4
Enterobacter cloacae [31] = test: Antibacterial activity against Enterobacter cloacae ATCC 23355 by Etest method; procedure, shortened: as §4
Enterobacter cloacae [32] = test: Ratio of the MIC for Enterobacter cloacae ATCC 23355 in the absence of NAB7061 to MIC for Enterobacter cloacae ATCC 23355 […] in the presence of 4 ug/ml of NAB7061
Escherichia coli [33] = test: Antibacterial activity against Escherichia coli ATCC […] by Etest method in presence of 1 ug/ml NAB7061
Klebsiella pneumoniae [34] = test: Antibacterial activity against Klebsiella pneumoniae ATCC 13883 by Etest method in presence of 2 ug/ml NAB7061; procedure, shortened: as §1
Enterobacter cloacae [35] = test: Antibacterial activity against Enterobacter cloacae ATCC 23355 […] by Etest method in presence of NAB7061
Enterobacter cloacae [36] = test: Antibacterial activity against Enterobacter cloacae ATCC 23355 […] by Etest method in presence of 2 ug/ml NAB7062
Escherichia coli [37] = test: Antibacterial activity against Escherichia coli ATCC […] by Etest method in presence of 2 ug/ml NAB7062
Escherichia coli [38] = test: Antibacterial activity against Escherichia coli ATCC […] by Etest method in presence of NAB7061
Escherichia coli [39] = test: Antibacterial activity against Escherichia coli IH3080 by Etest method in presence of NAB7061
Enterobacter cloacae [40] = test: Antibacterial activity against Enterobacter cloacae ATCC 23355 […] by Etest method in presence of 1 ug/ml NAB7061
Escherichia coli [41] = test: Antibacterial activity against Escherichia coli IH3080 by Etest method in presence of 1 ug/ml NAB7061
Escherichia coli [42] = test: Antibacterial activity against Escherichia coli ATCC […] by Etest method in presence of 4 ug/ml NAB7064
Escherichia coli [43] = test: Antibacterial activity against Escherichia coli IH3080 assessed as growth inhibition at 10 ug after 18 hrs by […]
Escherichia coli [44] = test: Antibacterial activity against Escherichia coli IH3080 by CLSI M7-A7 agar dilution method
Enterobacter cloacae [45] = test: Antibacterial activity against Enterobacter cloacae ATCC 23355 by CLSI M7-A7 agar dilution method
Enterobacter cloacae [46] = test: Antibacterial activity against Enterobacter cloacae CCUG52947 by CLSI M7-A7 agar dilution method
Klebsiella pneumoniae [47] = test: Antibacterial activity against Klebsiella pneumoniae by CLSI M7-A7 agar dilution method
Procedure, shortened: (§6)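 Agar dilution on Mueller-Hinton agar with test substance at 0.25 to 32 μg/ml in twofold steps. Spots of about 10^4 CFU applied with a multipoint inoculator.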

Serratia marcescens = test: Antibacterial activity against Serratia marcescens ATCC 8100 by CLSI M7-A7 agar dilution method; procedure, shortened: as §6
Citrobacter freundii = test: Antibacterial activity against Citrobacter freundii ATCC 8090 by CLSI M7-A7 agar dilution method
Acinetobacter baumannii [48] = test: Antibacterial activity against Acinetobacter baumannii by CLSI M7-A7 agar dilution method
Escherichia coli [49] = test: Antibacterial activity against Escherichia coli IH3080 assessed as growth inhibition at 10 ug after 18 hrs by […] in presence of 1 ug/ml rifampin
Escherichia coli [50] = test: Antibacterial activity against Escherichia coli ATCC […] by CLSI M7-A7 agar dilution method
Enterobacter cloacae [51] = test: Antibacterial activity against Enterobacter cloacae by CLSI M7-A7 agar dilution method
Escherichia coli [52] = test: Antibacterial activity against Escherichia coli by CLSI M7-A7 agar dilution method; procedure, shortened: as §6
Klebsiella oxytoca [53] = test: Antibacterial activity against Klebsiella oxytoca CCUG51683 by CLSI M7-A7 agar dilution method; procedure, shortened: as §6
Staphylococcus aureus = test: Antibacterial activity against Staphylococcus aureus ATCC 25923 by CLSI M7-A7 agar dilution method; procedure, shortened: as §6
Escherichia coli [54] = test: Antibacterial activity against Escherichia coli SC 9252 by CLSI M7-A7 agar dilution method
Escherichia coli [55] = test: Antibacterial activity against Escherichia coli SC 9253 by CLSI M7-A7 agar dilution method; procedure, shortened: as §6
Pseudomonas aeruginosa [56] = test: Antibacterial activity against Pseudomonas aeruginosa ATCC 27853 by CLSI M7-A7 agar dilution method; procedure, shortened: as §6
Klebsiella pneumoniae [57] = test: Antibacterial activity against Klebsiella pneumoniae CCUG45421 by CLSI M7-A7 agar dilution method; procedure, shortened: as §6
Candida albicans = test: Antibacterial activity against Candida albicans ATCC 28366 by CLSI M7-A7 agar dilution method
Acinetobacter baumannii [58] = test: Antibacterial activity against Acinetobacter baumannii ATCC 19606 by CLSI M7-A7 agar dilution method
Klebsiella oxytoca [59] = test: Antibacterial activity against Klebsiella oxytoca ATCC 13182 by CLSI M7-A7 agar dilution method; procedure, shortened: as §6

C[C@@H](O)[C@H]1C(=O)N2C(C(=O)O)=C(S[C@@H]3CN[C@H](C(=O)N(C)C)C3)[C@H](C)[C@H]12 [MEROPENEM]
MIC (Acinetobacter baumannii [1]): 0.125 µg/mL
MIC (Acinetobacter baumannii [2]): 1 µg/mL
MIC (Pseudomonas aeruginosa [3]): 0.25 µg/mL
fractional inhibitory concentration index (FICI) (Acinetobacter baumannii [4]): 0.5
MIC (Pseudomonas aeruginosa [5]): 0.25 µg/mL
MIC (Acinetobacter baumannii [6]): 1 µg/mL
MIC (Acinetobacter baumannii [7]): 1 µg/mL (≈ 2.61 µM)
MIC (Pseudomonas aeruginosa [8]): 0.25 µg/mL
MIC (Pseudomonas aeruginosa [9]): 0.25 µg/mL (≈ 0.652 µM)
MIC (Acinetobacter baumannii [10]): > 32 µg/mL
MIC (Acinetobacter baumannii [11]): 0.38 µg/mL
MIC (Acinetobacter baumannii [12]): 6 µg/mL
fractional inhibitory concentration index (FICI) (Acinetobacter baumannii [13]): 0.281
MIC (Acinetobacter baumannii [14]): 0.5 µg/mL
MIC (Pseudomonas aeruginosa [15]): 0.25 µg/mL
MIC (Pseudomonas aeruginosa [16]): 0.25 µg/mL
MIC (Acinetobacter baumannii [17]): 32 µg/mL
MIC (Acinetobacter baumannii [18]): 0.25 µg/mL

CC[C@H]1OC(=O)[C@H](C)[C@@H](O[C@H]2C[C@@](C)(OC)[C@@H](O)[C@H](C)O2)[C@H](C)[C@@H](O[C@@H]2O[C@H](C)C[C@H](N(C)C)[C@H]2O)[C@](C)(O)C[C@@H](C)CN(C)[C@H](C)[C@@H](O)[C@]1(C)O [AZITHROMYCIN]
Ratio (Escherichia coli [19]): 24
MIC (Klebsiella pneumoniae [20]): ≤ 0.126 µg/mL
MIC (Klebsiella pneumoniae [21]): 0.19 µg/mL
MIC (Enterobacter cloacae [22]): 0.19 µg/mL
MIC (Escherichia coli [23]): 0.064 µg/mL
MIC (Escherichia coli [24]): 0.19 µg/mL
MIC (Klebsiella pneumoniae [25]): 0.047 µg/mL
Ratio (Klebsiella pneumoniae [26]): 31
Ratio (Escherichia coli [27]): 31
MIC (Klebsiella pneumoniae [28]): 2 µg/mL (≈ 2.67 µM)
MIC (Escherichia coli [29]): 3 µg/mL (≈ 4.01 µM)
MIC (Escherichia coli [30]): 2 µg/mL (≈ 2.67 µM)
MIC (Enterobacter cloacae [31]): 6 µg/mL (≈ 8.01 µM)
Ratio (Enterobacter cloacae [32]): 32
MIC (Escherichia coli [33]): 0.5 µg/mL
MIC (Klebsiella pneumoniae [34]): 0.19 µg/mL
MIC (Enterobacter cloacae [35]): 0.438 µg/mL
MIC (Enterobacter cloacae [36]): 1.5 µg/mL
MIC (Escherichia coli [37]): 0.19 µg/mL
fractional inhibitory concentration index (FICI) (Escherichia coli [38]): 0.157
MIC (Escherichia coli [39]): 0.173 µg/mL
MIC (Enterobacter cloacae [40]): 4 µg/mL
MIC (Escherichia coli [41]): 0.75 µg/mL
MIC (Escherichia coli [42]): 0.094 µg/mL

POLYMYXIN B
inhibition zone (IZ) (Escherichia coli [43]): 120 mm2
MIC (Escherichia coli [44]): 0.5 µg/mL
MIC (Enterobacter cloacae [45]): 0.5 µg/mL
MIC (Enterobacter cloacae [46]): 1 µg/mL
MIC (Klebsiella pneumoniae [47]): 0.5 µg/mL
MIC (Serratia marcescens): > 32 µg/mL
MIC (Citrobacter freundii): 1 µg/mL
MIC (Acinetobacter baumannii [48]): 0.5 µg/mL
inhibition zone (IZ) (Escherichia coli [49]): 125 mm2
MIC (Escherichia coli [50]): 1 µg/mL
MIC (Enterobacter cloacae [51]): 0.5 µg/mL
MIC (Escherichia coli [52]): 0.25 µg/mL
MIC (Klebsiella oxytoca [53]): 0.5 µg/mL
MIC (Staphylococcus aureus): > 32 µg/mL
MIC (Escherichia coli [54]): > 32 µg/mL
MIC (Escherichia coli [55]): > 32 µg/mL
MIC (Pseudomonas aeruginosa [56]): 1 µg/mL
MIC (Klebsiella pneumoniae [57]): 1 µg/mL
MIC (Candida albicans): > 32 µg/mL
MIC (Acinetobacter baumannii [58]): 1 µg/mL
MIC (Klebsiella oxytoca [59]): 0.5 µg/mL
